From PubChem BioAssay
This is a sample that favours compounds with a hit; in the whole collection about 2% have one here.
ZTA counter: blocks Epstein-Barr virus ZTA, an EBNA-1 counter-screen | ZTA-DNA binding, fluorescence polarization | inhibition, % at 11 µM | actives 0.15% (n = 320,000) | AID 2234; in the data active = inhibition above about 33%
EBNA-1 inh: blocks EBNA-1 binding to DNA. EBNA-1 DNA binding, fluorescence polarization. inhibition, % at 14.8 µM. actives 0.34% (n = 300,000). AID 1950; in the data active = inhibition above about 28%
FID counter: fluorescent intercalator displacement, NS3 helicase counter-screen; AID 1845; actives 0.17% (n = 290,000); inhibition, % at 7.9 µM; DNA fluorescent intercalator displacement, fluorescence; in the data active = inhibition above about 37%;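 also: 0% = vehicle and 100% = reference compound; higher means more ethidium bromide displaced from hairpin DNA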
GPR7 antagonist: blocks human GPR7 receptor signaling | P48145 | GPR7-expressing cells, fluorescence antagonist assay | inhibition, % at 4.4 µM | actives 1.1% (n = 290,000); in the data active = inhibition above about 16%, passing the limit was not always enough;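 also: cells stimulated with the agonist NPW; 0% = agonist with vehicle and 100% = vehicle without agonist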
Target sequence (P48145 whole entry, looked up): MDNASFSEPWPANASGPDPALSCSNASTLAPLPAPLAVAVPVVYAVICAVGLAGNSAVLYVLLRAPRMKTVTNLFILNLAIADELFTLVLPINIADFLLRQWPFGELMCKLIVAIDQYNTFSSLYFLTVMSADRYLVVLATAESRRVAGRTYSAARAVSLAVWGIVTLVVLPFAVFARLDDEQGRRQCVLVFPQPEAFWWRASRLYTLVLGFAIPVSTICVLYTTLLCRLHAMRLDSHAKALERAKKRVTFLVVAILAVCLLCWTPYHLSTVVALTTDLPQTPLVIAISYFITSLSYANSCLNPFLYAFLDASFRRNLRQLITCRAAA
HCV NS3 hel inh: inhibitors of Hepatitis C virus NS3 helicase. NS3 helicase DNA unwinding, Cy5 molecular beacon fluorescence. inhibition, % at 10.9 µM. actives 0.56% (n = 290,000);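 active = inhibition above the mean of all tested compounds plus 3 SD, set per campaign, cut at about 35% in these data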;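 also: 0% = DMSO wells and 100% = thioflavine S control wells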
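Assay system – hepatitis C virus NS3 helicase domain fragment enzyme · Buffer or medium – MOPS pH 6.5, MgCl2, DTT, Tween20, BSA · Reagent – Cy5/quencher beacon DNA duplex and ATP to start · Compound – single 10.9 µM dose · Timing – 1 h at 25 °C · Technique – Cy5 beacon fluorescence read at start and 1 h · Measure – % inhibition of unwinding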
* marks the source's active call; other numbers are inactive results.

How did O=C(OCC(=O)N1CCN(S(=O)(=O)c2ccc(Cl)cc2)CC1)c1ccc([N+](=O)[O-])o1 do in these assays?
ZTA counter: 0.2; EBNA-1 inh: -9.5; FID counter: -0.1; GPR7 antagonist: 19.8*; HCV NS3 hel inh: 15.9

What do the screens show for `O=C(CN1C(=O)COc2ccccc21)NCCCN1CCN(c2ccccc2F)CC1`?
ZTA counter: -13.9; EBNA-1 inh: -6.8; FID counter: 37.2*; GPR7 antagonist: 8.2; HCV NS3 hel inh: 22.5

How did CCCN1CCN(CCCNC(=S)Nc2ccc3nc(N4CCN(CC)CC4)cc(C)c3c2)CC1 do in these assays?
ZTA counter: -2.6; EBNA-1 inh: 3.9; FID counter: 36.7*; GPR7 antagonist: -4.9; HCV NS3 hel inh: 15.3

What do the screens show for `Cc1ccc(NC(=O)CSc2nc(N)cc(N)n2)cc1S(=O)(=O)N1CCOCC1`?
ZTA counter: -12.3; EBNA-1 inh: -3.2; FID counter: -5.4; GPR7 antagonist: 20.0*; HCV NS3 hel inh: 21.9

Results for COc1cccc(NC(=O)c2ccc(NCCCN3CC(C)CC(C)C3)c([N+](=O)[O-])c2)c1 (stereo unspecified) ?
FID counter: 50.6*; GPR7 antagonist: 0.8; HCV NS3 hel inh: -88.2

What do the screens show for `O=C(Nc1c(-c2ccccc2)nc2ccccn12)c1ccccc1F`?
ZTA counter: -15.4; EBNA-1 inh: -5.5; FID counter: -7.1; GPR7 antagonist: -5.3; HCV NS3 hel inh: -9.5

Results for NS(=O)(=O)c1ccc(N/C=C\C(=O)c2ccc(F)cc2)cc1 ?
ZTA counter: 3.0; EBNA-1 inh: 3.9; FID counter: -3.5; GPR7 antagonist: 3.4; HCV NS3 hel inh: 0.5

What do the screens show for `CCN1CCN(c2cc(C)c3cc(NC(=S)NCCN(C)C)ccc3n2)CC1`?
ZTA counter: 6.3; EBNA-1 inh: 1.3; FID counter: 49.4*; GPR7 antagonist: -4.2; HCV NS3 hel inh: 24.6

Results for CC(OC(=O)C1CCC1)C(=O)Nc1cc(Cl)cc(Cl)c1 (stereo unspecified) ?
ZTA counter: 4.5; EBNA-1 inh: -17.4

Results for Cc1noc(C)c1COc1ccc(CC(=O)NCc2ccccc2)cc1 ?
ZTA counter: -11.7; EBNA-1 inh: -3.2; FID counter: -17.7; GPR7 antagonist: 17.9*; HCV NS3 hel inh: -8.2

How did COc1ccccc1C(=O)NC(=O)COC(=O)c1nc2nc(C)cc(C)n2n1 do in these assays?
ZTA counter: -18.8; EBNA-1 inh: 14.0

Results for CCc1ccc(Cn2nnc(C(=O)Nc3cccc(C)c3)c2N)cc1 ?
ZTA counter: -0.4; EBNA-1 inh: -2.6; FID counter: -4.9; GPR7 antagonist: 11.4; HCV NS3 hel inh: -2.7

What do the screens show for `COc1ccccc1N1C(=NC(=O)CCc2ccccc2)SC2CS(=O)(=O)CC21` (stereo unspecified)?
ZTA counter: 18.1; EBNA-1 inh: 5.5; FID counter: -35.9; GPR7 antagonist: -4.6; HCV NS3 hel inh: -2.7

What do the screens show for `COc1cc2cc(C#N)c(SCC(=O)Nc3cc(C)on3)nc2cc1OC`?
ZTA counter: -0.5; EBNA-1 inh: 11.5; FID counter: -10.5; GPR7 antagonist: -4.4; HCV NS3 hel inh: 3.2

Results for Cc1ccc(-c2csc(/C(C#N)=C/Nc3ccc4c(c3)OCCO4)n2)cc1 ?
ZTA counter: 2.9; EBNA-1 inh: 7.1; FID counter: 1.4; GPR7 antagonist: -11.0; HCV NS3 hel inh: 1.2

Results for Nc1ccc(S(=O)(=O)NC(Cc2ccccc2)C(=O)O)cc1 (stereo unspecified) ?
ZTA counter: -17.2; EBNA-1 inh: -11.6; FID counter: -6.0; GPR7 antagonist: -3.8; HCV NS3 hel inh: -1.6

Results for COc1cc(C(O)c2nc3ccccc3n2C(C)C)cc(OC)c1OC (stereo unspecified) ?
ZTA counter: -9.9; EBNA-1 inh: -3.8; FID counter: 53.2*; GPR7 antagonist: -9.1; HCV NS3 hel inh: -1.6

What do the screens show for `COc1cc2nc(N3CCNCC3)nc(N)c2cc1OC`?
ZTA counter: 15.8; EBNA-1 inh: 14.2; FID counter: 48.9*; GPR7 antagonist: 0.7; HCV NS3 hel inh: 16.4

How did CCOc1ccc(NC(=O)C2C3C=CC4(O3)C2C(=O)N(Cc2cccnc2)C4C(=O)NC2CCCCC2)cc1 (stereo unspecified) do in these assays?
ZTA counter: 3.8; EBNA-1 inh: -0.8; FID counter: -24.2; GPR7 antagonist: -11.2; HCV NS3 hel inh: 0.8

What do the screens show for `Cc1ccc(-c2c[n+](CC(=O)Nc3nc(-c4ccccc4)cs3)c3n2CCC3)cc1`?
ZTA counter: 5.9; EBNA-1 inh: -6.0; FID counter: 18.9; GPR7 antagonist: -6.4; HCV NS3 hel inh: -70.3
